Data: ChEMBL document CHEMBL2417369, “Synthesis and evaluation of heteroaryl substituted diazaspirocycles as scaffolds to probe the ATP-binding site of protein kinases” (Bioorg Med Chem, 2013)

Experiments:
[1] = biological target: Glycogen synthase kinase-3 beta (Homo sapiens, UniProt P49841); test: Inhibition of GSK3beta (unknown origin) at 30 uM by microfluidic mobility shift assay relative to control
Method in brief: (§1)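 Single-point screen in a 24-enzyme kinase panel using a microfluidic assay. Each compound was tested at […] with ATP at roughly the Km for each enzyme. The pan-AGC inhibitor H-89 served as an internal control on every plate.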

[2] = biological target: Serine/threonine-protein kinase Chk2 (Homo sapiens, UniProt O96017); test: Inhibition of CHK2 (unknown origin) at 30 uM by microfluidic mobility shift assay relative to control; method in brief: as §1
Homo sapiens = species on record: Homo sapiens; test: Inhibition of PKA (unknown origin) at 30 uM by microfluidic mobility shift assay relative to control; method in brief: as §1
[3] = biological target: T1, Serine/threonine-protein kinase D2 (Homo sapiens) (UniProt Q9BZL6); test: Inhibition of PKD2 (unknown origin) at 30 uM by microfluidic mobility shift assay relative to control; method in brief: as §1
T1 sequence (whole entry): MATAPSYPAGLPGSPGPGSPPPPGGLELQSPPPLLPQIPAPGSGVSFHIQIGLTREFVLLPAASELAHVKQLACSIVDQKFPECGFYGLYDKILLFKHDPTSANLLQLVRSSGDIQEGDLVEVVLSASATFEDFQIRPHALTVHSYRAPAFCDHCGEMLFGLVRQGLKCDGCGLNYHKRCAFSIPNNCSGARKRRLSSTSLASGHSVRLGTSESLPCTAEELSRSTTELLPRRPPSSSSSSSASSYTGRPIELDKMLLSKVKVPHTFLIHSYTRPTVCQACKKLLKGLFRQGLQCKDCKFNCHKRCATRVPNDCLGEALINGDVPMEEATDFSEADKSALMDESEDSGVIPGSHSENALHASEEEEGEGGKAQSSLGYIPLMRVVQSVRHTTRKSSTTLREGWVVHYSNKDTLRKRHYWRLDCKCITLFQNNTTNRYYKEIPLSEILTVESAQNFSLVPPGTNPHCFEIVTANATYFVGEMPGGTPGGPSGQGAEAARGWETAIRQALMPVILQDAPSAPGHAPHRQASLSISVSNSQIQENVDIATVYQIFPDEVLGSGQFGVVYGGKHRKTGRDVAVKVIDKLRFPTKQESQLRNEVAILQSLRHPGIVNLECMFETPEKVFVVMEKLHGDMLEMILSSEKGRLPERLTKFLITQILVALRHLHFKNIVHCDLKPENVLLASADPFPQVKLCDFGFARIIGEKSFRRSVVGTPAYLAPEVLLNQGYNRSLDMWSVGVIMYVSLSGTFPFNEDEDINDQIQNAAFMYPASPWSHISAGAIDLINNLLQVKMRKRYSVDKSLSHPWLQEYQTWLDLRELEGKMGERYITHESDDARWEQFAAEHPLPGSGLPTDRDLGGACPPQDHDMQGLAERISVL

[4] = biological target: Tyrosine-protein kinase Lck (Homo sapiens, UniProt P06239); test: Inhibition of LCK (unknown origin) at 30 uM by microfluidic mobility shift assay relative to control; method in brief: as §1
[5] = biological target: T2, Serine/threonine-protein kinase Chk1 (Homo sapiens) (UniProt O14757); test: Inhibition of CHK1 (unknown origin) at 30 uM by microfluidic mobility shift assay relative to control; method in brief: as §1
T2 sequence (whole entry): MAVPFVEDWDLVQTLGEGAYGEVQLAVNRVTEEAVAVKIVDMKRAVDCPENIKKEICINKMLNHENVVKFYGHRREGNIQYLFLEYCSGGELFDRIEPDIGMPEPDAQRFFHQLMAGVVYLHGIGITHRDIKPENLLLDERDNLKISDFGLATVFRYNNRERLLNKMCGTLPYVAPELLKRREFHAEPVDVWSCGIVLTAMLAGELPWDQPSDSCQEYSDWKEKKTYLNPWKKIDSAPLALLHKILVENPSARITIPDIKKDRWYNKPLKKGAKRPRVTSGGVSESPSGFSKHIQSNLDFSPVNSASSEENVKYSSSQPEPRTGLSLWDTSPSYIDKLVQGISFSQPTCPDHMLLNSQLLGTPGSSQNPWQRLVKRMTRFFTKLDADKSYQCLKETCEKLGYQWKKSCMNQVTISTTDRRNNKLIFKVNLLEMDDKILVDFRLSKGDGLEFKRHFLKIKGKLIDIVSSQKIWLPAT

[6] = biological target: Tyrosine-protein kinase ABL1 (Homo sapiens, UniProt P00519); test: Inhibition of ABL (unknown origin) at 30 uM by microfluidic mobility shift assay relative to control; method in brief: as §1
[7] = biological target: T3, MAP kinase-activated protein kinase 5 (Homo sapiens) (UniProt Q8IW41); test: Inhibition of MAPKAPK5 (unknown origin) at 30 uM by microfluidic mobility shift assay relative to control; method in brief: as §1
T3 sequence (whole entry): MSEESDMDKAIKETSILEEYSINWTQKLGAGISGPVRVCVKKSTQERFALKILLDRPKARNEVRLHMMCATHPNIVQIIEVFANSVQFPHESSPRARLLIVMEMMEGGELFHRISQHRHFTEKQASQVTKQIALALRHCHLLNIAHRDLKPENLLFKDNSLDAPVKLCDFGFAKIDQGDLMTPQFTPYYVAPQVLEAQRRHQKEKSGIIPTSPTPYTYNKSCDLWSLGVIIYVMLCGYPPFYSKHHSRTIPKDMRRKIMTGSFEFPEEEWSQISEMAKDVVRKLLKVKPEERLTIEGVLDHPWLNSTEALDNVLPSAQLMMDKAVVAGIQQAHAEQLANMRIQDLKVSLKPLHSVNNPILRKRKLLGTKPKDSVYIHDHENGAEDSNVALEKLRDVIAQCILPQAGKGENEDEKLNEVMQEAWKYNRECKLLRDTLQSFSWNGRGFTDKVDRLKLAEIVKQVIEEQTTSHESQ

[8] = biological target: RAC-beta serine/threonine-protein kinase (Homo sapiens, UniProt P31751); test: Inhibition of AKT2 (unknown origin) at 30 uM by microfluidic mobility shift assay relative to control; method in brief: as §1
[9] = biological target: RAC-alpha serine/threonine-protein kinase (Homo sapiens, UniProt P31749); test: Inhibition of AKT1 (unknown origin) at 30 uM by microfluidic mobility shift assay relative to control; method in brief: as §1
[10] = biological target: Tyrosine-protein kinase Fyn (Homo sapiens, UniProt P06241); test: Inhibition of FYN (unknown origin) at 30 uM by microfluidic mobility shift assay relative to control; method in brief: as §1
[11] = biological target: Insulin receptor (Homo sapiens) (UniProt P06213); test: Inhibition of INSR (unknown origin) at 30 uM by microfluidic mobility shift assay relative to control; method in brief: as §1
[12] = biological target: Mitogen-activated protein kinase 3 (Homo sapiens, UniProt P27361); test: Inhibition of ERK1 (unknown origin) at 30 uM by microfluidic mobility shift assay relative to control; method in brief: as §1

Tyrosine-protein kinase ABL1, sequence (P00519 whole entry): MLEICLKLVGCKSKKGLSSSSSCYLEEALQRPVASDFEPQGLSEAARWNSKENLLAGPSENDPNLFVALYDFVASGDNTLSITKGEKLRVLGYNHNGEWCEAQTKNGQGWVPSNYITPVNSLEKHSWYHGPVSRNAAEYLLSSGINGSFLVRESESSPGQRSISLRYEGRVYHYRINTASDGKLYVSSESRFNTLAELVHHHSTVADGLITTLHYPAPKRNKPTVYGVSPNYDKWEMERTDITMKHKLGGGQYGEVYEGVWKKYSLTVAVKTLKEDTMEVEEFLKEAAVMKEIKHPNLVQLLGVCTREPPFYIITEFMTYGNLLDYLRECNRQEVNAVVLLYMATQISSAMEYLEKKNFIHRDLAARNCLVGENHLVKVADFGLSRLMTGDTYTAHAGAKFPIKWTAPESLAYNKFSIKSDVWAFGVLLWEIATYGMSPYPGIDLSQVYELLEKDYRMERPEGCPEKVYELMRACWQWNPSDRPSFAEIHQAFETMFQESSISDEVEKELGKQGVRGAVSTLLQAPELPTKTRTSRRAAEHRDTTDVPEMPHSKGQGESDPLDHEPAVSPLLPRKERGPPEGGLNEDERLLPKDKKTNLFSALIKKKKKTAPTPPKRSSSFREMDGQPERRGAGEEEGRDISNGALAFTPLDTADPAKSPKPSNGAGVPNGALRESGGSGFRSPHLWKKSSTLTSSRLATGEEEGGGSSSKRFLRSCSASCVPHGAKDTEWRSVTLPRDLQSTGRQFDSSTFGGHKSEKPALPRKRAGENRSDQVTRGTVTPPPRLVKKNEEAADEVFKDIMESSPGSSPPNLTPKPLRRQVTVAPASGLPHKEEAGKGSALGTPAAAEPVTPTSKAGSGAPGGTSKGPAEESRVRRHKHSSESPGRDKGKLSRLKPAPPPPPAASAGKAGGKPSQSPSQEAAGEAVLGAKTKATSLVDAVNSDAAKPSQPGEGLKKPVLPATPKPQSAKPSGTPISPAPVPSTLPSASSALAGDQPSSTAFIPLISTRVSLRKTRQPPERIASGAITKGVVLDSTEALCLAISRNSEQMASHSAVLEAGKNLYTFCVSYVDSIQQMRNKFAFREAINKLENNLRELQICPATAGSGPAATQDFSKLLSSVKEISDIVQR
RAC-beta serine/threonine-protein kinase, sequence (P31751 whole entry): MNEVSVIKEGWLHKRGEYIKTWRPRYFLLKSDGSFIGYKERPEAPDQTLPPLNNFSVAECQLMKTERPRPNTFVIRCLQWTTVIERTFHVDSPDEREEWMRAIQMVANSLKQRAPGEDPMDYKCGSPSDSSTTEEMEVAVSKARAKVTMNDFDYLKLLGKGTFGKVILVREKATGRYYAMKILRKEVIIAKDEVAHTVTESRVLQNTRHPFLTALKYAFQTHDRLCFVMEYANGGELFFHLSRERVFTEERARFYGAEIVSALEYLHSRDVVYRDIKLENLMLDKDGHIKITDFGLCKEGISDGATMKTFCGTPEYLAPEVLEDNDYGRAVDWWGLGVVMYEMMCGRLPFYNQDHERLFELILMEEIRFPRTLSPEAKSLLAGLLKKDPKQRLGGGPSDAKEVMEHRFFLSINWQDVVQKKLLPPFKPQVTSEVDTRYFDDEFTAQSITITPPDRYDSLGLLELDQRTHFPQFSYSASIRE
Glycogen synthase kinase-3 beta, sequence (P49841 whole entry, looked up): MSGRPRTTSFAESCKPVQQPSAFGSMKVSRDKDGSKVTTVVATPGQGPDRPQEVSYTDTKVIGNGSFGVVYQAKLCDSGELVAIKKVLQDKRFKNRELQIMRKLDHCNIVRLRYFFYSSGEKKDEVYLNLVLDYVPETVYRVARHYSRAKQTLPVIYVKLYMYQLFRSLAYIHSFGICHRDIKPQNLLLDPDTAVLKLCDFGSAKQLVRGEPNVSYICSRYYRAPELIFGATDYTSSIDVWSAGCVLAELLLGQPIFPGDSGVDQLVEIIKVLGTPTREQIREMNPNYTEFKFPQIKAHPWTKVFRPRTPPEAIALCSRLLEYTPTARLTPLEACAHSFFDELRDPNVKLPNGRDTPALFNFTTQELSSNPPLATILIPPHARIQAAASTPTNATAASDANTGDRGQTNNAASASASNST
Tyrosine-protein kinase Fyn, sequence (P06241 2-537 limits assumed): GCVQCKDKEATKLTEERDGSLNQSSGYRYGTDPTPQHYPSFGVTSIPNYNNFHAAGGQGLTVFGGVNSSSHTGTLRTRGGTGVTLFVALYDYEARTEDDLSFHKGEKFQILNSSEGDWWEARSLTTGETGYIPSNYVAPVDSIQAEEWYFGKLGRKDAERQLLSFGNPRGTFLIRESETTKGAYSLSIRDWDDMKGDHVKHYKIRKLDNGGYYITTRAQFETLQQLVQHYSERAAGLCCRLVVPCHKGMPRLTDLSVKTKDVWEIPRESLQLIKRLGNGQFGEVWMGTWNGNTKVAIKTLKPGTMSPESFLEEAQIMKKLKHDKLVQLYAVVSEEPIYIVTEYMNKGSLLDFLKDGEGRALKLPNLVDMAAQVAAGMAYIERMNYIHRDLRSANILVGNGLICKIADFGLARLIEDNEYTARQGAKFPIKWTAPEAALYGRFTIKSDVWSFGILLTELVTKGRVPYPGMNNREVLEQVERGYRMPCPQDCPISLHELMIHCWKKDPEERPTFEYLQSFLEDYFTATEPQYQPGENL
Insulin receptor (Homo sapiens), sequence (P06213 28-758 limits assumed): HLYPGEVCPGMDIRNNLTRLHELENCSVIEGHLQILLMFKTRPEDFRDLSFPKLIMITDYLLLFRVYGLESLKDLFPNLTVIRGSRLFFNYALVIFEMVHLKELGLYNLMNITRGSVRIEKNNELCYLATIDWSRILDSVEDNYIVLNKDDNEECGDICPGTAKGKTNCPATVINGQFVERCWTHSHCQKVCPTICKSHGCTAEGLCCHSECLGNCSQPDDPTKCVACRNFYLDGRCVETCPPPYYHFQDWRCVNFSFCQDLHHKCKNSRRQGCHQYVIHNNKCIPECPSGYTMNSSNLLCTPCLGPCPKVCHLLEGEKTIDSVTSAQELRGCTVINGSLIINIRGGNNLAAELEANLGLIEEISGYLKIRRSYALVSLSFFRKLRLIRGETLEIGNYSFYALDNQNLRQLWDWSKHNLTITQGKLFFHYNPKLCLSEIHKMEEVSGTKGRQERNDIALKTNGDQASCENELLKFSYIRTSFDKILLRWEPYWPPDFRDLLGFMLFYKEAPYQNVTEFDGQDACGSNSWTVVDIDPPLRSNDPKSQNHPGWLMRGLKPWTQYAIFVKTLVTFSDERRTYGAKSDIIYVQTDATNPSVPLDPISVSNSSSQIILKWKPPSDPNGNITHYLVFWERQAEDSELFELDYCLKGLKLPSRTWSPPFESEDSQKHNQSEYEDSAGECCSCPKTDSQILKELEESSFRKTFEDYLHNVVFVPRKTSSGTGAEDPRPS
Insulin receptor (Homo sapiens), sequence (P06213 763-1382 limits assumed): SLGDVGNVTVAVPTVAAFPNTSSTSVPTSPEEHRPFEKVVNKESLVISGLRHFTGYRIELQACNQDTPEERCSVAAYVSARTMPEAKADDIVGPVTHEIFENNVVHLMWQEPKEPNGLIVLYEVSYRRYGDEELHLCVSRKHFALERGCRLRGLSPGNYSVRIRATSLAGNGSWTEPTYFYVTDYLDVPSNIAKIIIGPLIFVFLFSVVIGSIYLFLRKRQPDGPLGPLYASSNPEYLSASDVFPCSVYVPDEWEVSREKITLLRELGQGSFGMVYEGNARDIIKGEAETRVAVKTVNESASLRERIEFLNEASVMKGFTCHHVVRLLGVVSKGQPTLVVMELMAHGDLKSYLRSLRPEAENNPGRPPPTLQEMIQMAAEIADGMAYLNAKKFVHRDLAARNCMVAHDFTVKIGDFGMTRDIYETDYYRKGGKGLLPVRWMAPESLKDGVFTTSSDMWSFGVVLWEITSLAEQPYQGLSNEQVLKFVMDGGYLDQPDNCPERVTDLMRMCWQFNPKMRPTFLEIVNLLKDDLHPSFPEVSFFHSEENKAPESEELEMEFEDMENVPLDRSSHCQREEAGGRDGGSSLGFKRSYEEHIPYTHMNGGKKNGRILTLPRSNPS
Tyrosine-protein kinase Lck, sequence (P06239 2-509 limits assumed): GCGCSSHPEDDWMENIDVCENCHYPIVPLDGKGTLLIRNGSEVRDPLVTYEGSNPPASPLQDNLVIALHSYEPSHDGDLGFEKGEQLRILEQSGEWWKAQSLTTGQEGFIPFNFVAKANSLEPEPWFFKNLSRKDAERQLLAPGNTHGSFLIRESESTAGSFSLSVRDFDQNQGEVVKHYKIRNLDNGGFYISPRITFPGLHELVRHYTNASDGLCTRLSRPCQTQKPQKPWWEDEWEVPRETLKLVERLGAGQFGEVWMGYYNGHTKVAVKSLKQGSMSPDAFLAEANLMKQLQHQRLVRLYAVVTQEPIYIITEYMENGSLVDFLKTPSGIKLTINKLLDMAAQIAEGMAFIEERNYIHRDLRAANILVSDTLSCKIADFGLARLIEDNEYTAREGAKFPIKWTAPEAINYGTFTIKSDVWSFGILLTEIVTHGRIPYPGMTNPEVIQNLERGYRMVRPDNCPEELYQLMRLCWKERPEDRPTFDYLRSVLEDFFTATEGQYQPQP
RAC-alpha serine/threonine-protein kinase, sequence (P31749 whole entry): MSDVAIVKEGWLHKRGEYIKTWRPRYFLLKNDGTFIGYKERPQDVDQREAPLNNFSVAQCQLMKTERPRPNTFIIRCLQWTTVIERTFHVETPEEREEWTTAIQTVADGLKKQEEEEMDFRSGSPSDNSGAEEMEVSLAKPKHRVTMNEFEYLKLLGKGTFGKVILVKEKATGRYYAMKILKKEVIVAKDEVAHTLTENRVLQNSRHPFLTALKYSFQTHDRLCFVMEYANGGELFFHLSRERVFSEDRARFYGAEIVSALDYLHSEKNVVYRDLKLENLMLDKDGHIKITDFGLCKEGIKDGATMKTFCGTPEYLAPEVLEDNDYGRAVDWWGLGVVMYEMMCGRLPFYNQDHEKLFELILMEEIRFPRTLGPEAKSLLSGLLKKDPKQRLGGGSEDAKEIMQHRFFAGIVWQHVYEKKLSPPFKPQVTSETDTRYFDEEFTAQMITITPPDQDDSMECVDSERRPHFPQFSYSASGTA

Structure (SMILES)	inhibition [1]	inhibition [2]	inhibition (Homo sapiens)	inhibition [3]	inhibition [4]	inhibition [5]	inhibition [6]	inhibition [7]	inhibition [8]	inhibition [9]	inhibition [10]	inhibition [11]	inhibition [12]
O=S(=O)(c1cccc2cnccc12)N1CCC2(CCCCN2)CC1	28%	26%	89%	24%	15%	0%	12%	25%	10%	27%	9%	3%	0%
CN(C)C(=O)C1CCC2(CCN(c3ncnc4[nH]cnc34)CC2)NC1 (racemic)	7%	27%	86%	30%	19%	54%	17%	18%	27%	69%	0%	17%	20%
c1nc(N2CCC3(CCCCC3)CC2)c2nc[nH]c2n1	40%	25%	55%	5%	35%	17%	20%	6%	6%	16%	33%	8%	12%
O=C(C1CCC2(CCN(c3ncnc4[nH]cnc34)CC2)NC1)N1CCOCC1 (racemic)	9%	29%	85%	27%	16%	65%	28%	14%	25%	66%	0%	16%	18%
O=S(=O)(c1cccc2cnccc12)N1CCCC2(CCNCC2)C1	3%	13%	83%	21%	11%	2%	0%	0%	17%	24%	2%	4%	0%
O=S(=O)(c1cccc2cnccc12)N1CCC2(CC1)CC(O)CCN2 (racemic)	51%	50%	92%	38%	26%	60%	12%	18%	13%	36%	9%	0%	20%
c1nc(N2CCCC3(CCNCC3)C2)c2nc[nH]c2n1	32%	35%	98%	55%	15%	71%	32%	3%	26%	85%	33%	3%	16%
c1nc(N2CCC3(CCCN3)CC2)c2nc[nH]c2n1	19%	81%	98%	82%	21%	85%	26%	29%	72%	91%	31%	2%	53%
COC(=O)C1CCC2(CCN(c3ncnc4[nH]cnc34)CC2)NC1 (racemic)	12%	16%	87%	36%	16%	36%	18%	21%	19%	61%	6%	10%	14%
NC1(Cc2ccccc2)CCN(S(=O)(=O)c2cccc3cnccc23)CC1	19%	8%	80%	16%	15%	4%	7%	0%	13%	15%	5%	4%	10%
OCC1CCC2(CCN(c3ncnc4[nH]cnc34)CC2)NC1 (racemic)	21%	56%	98%	45%	15%	27%	15%	43%	38%	80%	1%	17%	31%
c1ccc(CC2CCC3(CCN(c4ncnc5[nH]cnc45)CC3)NC2)cc1 (racemic)	14%	58%	95%	30%	44%	67%	31%	7%	36%	80%	20%	18%	31%
OC1CCC2(CCN(c3ncnc4[nH]cnc34)CC2)NC1 (racemic)	31%	53%	99%	48%	21%	71%	25%	30%	59%	93%	18%	4%	46%
c1nc(N2CCC3(CCCCN3)CC2)c2nc[nH]c2n1	28%	58%	98%	42%	25%	85%	33%	11%	57%	87%	34%	4%	46%
